# Experimental data as given in ChEMBL document CHEMBL5678815 (Clin Cancer Res, 2017).
# Active and inactive are the calls of the source. The calls are words filed in the database; no cut-off is given here.
# Assays:
# [1] = biological target: Serine/threonine-protein kinase B-raf (Homo sapiens) (UniProt P15056); test: Inhibition of human BRAF assessed as remaining activity at 1 uM by ATP-competition binding assay relative to control
# Summary of the method: (§1)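 KINOMEscan ATP-site-dependent competition binding panel of 395 human kinases, with compound tested at 1 μM. Binding is reported as remaining signal relative to control.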
# [2] = biological target: Calcium/calmodulin-dependent protein kinase type 1 (Homo sapiens) (UniProt Q14012); test: Inhibition of human CAMK1 assessed as remaining activity at 1 uM by ATP-competition binding assay relative to control; summary of the method: as §1
# [3] = biological target: Calcium/calmodulin-dependent protein kinase type 1D (Homo sapiens) (UniProt Q8IU85); test: Inhibition of human CAMK1D assessed as remaining activity at 1 uM by ATP-competition binding assay relative to control; summary of the method: as §1
# Chain of Calcium/calmodulin-dependent protein kinase type 1D (Homo sapiens) (Q8IU85 whole entry, looked up): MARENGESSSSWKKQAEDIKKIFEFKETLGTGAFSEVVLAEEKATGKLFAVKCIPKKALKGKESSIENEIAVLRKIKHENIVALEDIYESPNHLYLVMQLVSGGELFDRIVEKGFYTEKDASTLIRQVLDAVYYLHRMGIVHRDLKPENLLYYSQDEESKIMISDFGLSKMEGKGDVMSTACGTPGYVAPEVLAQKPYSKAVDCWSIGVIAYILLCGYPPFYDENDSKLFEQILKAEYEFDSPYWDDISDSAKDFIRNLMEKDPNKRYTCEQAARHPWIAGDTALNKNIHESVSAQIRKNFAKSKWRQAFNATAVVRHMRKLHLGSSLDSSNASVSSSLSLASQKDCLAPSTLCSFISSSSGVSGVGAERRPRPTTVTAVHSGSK
# [4] = biological target: Cyclin-dependent kinase 9 (Homo sapiens) (UniProt P50750); test: Inhibition of human CDK9 assessed as remaining activity at 1 uM by ATP-competition binding assay relative to control; summary of the method: as §1
# Chain of Cyclin-dependent kinase 9 (Homo sapiens) (P50750 whole entry): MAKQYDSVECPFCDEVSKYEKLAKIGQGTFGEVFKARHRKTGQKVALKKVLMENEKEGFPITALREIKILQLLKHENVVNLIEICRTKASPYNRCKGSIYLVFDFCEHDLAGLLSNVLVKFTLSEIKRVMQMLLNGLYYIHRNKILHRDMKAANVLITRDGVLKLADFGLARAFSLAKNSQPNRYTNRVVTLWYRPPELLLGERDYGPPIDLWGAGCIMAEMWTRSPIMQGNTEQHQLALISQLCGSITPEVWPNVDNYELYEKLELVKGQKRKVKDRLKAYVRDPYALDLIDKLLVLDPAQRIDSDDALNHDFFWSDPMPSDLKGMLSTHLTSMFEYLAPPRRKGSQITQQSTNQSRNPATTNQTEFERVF
# [5] = biological target: Serine/threonine-protein kinase 17B (Homo sapiens) (UniProt O94768); test: Inhibition of human DRAK2 assessed as remaining activity at 1 uM by ATP-competition binding assay relative to control; summary of the method: as §1
# [6] = test system: Epidermal growth factor receptor (Homo sapiens), P00533 [L858R,T790M]; test: Inhibition of human EGFR L858R/T790M mutant assessed as remaining activity at 1 uM by ATP-competition binding assay relative to control
# Summary of the method: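 KINOMEscan ATP-site-dependent competition binding assay across a 395-kinase human panel including mutants; compound tested at 1μM; binding expressed relative to control signal.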
# [7] = biological target: Ephrin type-A receptor 7 (Homo sapiens) (UniProt Q15375); test: Inhibition of human EPHA7 assessed as remaining activity at 1 uM by ATP-competition binding assay relative to control; summary of the method: as §1
# [8] = biological target: Ephrin type-A receptor 8 (Homo sapiens) (UniProt P29322); test: Inhibition of human EPHA8 assessed as remaining activity at 1 uM by ATP-competition binding assay relative to control
# Summary of the method: (§2)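 Single-point profiling at 1μM in an ATP-site-dependent competition binding assay across a panel of 395 human kinases, including mutant forms. The read-out is kinase binding signal in the presence of test agent, expressed as inhibition relative to the control signal. This screen assessed noncovalent binding interactions.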
# [9] = test system: Fibroblast growth factor receptor 3 (Homo sapiens), P22607 [G697C]; test: Inhibition of human FGFR3 G697C mutant assessed as remaining activity at 1 uM by ATP-competition binding assay relative to control; summary of the method: as §2
# [10] = biological target: Leukocyte tyrosine kinase receptor (Homo sapiens) (UniProt P29376); test: Inhibition of human LTK assessed as remaining activity at 1 uM by ATP-competition binding assay relative to control; summary of the method: as §2
# Chain of Leukocyte tyrosine kinase receptor (Homo sapiens) (P29376 whole entry): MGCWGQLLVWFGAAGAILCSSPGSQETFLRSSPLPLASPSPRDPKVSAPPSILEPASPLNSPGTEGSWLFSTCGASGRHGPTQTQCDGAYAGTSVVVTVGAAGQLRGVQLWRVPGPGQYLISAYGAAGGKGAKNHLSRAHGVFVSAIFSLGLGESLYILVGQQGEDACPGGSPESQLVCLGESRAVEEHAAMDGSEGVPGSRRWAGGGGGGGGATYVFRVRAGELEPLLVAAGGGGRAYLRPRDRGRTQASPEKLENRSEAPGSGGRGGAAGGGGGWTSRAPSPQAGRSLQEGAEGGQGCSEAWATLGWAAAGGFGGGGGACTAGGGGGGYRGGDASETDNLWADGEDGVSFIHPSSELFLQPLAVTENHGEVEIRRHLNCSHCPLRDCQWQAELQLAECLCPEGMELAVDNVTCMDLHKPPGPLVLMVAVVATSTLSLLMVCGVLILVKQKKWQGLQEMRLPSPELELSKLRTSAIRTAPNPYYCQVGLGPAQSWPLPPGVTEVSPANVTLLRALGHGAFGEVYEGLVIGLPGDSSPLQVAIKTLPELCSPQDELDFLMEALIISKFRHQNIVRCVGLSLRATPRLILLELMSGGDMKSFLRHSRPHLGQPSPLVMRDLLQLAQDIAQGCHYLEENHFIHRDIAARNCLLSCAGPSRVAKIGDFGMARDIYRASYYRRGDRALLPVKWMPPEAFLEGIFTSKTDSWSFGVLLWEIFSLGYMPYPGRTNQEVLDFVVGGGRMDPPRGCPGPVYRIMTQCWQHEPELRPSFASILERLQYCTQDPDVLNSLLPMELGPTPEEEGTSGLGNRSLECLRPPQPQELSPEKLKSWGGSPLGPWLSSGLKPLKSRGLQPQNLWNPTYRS
# [11] = biological target: Serine/threonine-protein kinase 3 (Homo sapiens) (UniProt Q13188); test: Inhibition of human MST2 assessed as remaining activity at 1 uM by ATP-competition binding assay relative to control; summary of the method: as §2
# [12] = biological target: Mitogen-activated protein kinase 13 (Homo sapiens) (UniProt O15264); test: Inhibition of human P38delta assessed as remaining activity at 1 uM by ATP-competition binding assay relative to control; summary of the method: as §2
# [13] = biological target: Serine/threonine-protein kinase PAK 1 (Homo sapiens) (UniProt Q13153); test: Inhibition of human PAK1 assessed as remaining activity at 1 uM by ATP-competition binding assay relative to control; summary of the method: as §2
# [14] = biological target: 3-phosphoinositide-dependent protein kinase 1 (Homo sapiens) (UniProt O15530); test: Inhibition of human PDPK1 assessed as remaining activity at 1 uM by ATP-competition binding assay relative to control; summary of the method: as §2
# [15] = biological target: Serine/threonine-protein kinase RIO2 (Homo sapiens) (UniProt Q9BVS4); test: Inhibition of human RIOK2 assessed as remaining activity at 1 uM by ATP-competition binding assay relative to control
# Summary of the method: (§3)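 Single-concentration (1 μM) screen in an ATP-site-dependent competition binding assay (KINOMEscan, outsourced) covering 395 human kinases, mutants included. Non-covalent binding was read as the remaining signal relative to the control signal.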
# [16] = biological target: Receptor-interacting serine/threonine-protein kinase 2 (Homo sapiens) (UniProt O43353); test: Inhibition of human RIPK2 assessed as remaining activity at 1 uM by ATP-competition binding assay relative to control; summary of the method: as §3
# [17] = biological target: SRSF protein kinase 3 (Homo sapiens) (UniProt Q9UPE1); test: Inhibition of human SRPK3 assessed as remaining activity at 1 uM by ATP-competition binding assay relative to control; summary of the method: as §3
# [18] = biological target: Dual specificity protein kinase TTK (Homo sapiens) (UniProt P33981); test: Inhibition of human TTK assessed as remaining activity at 1 uM by ATP-competition binding assay relative to control; summary of the method: as §3
# Chain of Dual specificity protein kinase TTK (Homo sapiens) (P33981 whole entry): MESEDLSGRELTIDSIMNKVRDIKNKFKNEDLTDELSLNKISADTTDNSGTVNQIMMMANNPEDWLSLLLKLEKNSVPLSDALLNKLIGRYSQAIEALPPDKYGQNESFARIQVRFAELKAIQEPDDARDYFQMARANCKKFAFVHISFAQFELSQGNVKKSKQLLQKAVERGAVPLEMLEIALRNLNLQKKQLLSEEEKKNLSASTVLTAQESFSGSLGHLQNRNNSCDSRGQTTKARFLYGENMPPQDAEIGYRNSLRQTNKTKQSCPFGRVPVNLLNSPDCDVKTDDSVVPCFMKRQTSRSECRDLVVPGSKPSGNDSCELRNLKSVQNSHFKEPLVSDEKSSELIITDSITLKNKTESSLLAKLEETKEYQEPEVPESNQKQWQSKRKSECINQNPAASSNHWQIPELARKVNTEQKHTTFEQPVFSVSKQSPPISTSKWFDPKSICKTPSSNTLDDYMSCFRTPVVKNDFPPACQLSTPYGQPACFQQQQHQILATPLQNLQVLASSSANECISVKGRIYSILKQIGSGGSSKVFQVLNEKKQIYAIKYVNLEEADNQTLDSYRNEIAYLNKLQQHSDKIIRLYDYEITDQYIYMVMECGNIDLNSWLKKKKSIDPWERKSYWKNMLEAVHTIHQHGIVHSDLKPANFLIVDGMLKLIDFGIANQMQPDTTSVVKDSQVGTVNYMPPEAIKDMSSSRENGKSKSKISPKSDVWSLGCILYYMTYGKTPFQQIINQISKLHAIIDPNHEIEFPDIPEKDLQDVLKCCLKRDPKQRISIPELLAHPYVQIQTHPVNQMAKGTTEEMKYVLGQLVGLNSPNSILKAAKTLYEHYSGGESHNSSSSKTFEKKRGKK
# [19] = biological target: Tyrosine-protein kinase Yes (Homo sapiens) (UniProt P07947); test: Inhibition of human YES assessed as remaining activity at 1 uM by ATP-competition binding assay relative to control; summary of the method: as §3
# Chain of Tyrosine-protein kinase Yes (Homo sapiens) (P07947 2-543 limits assumed): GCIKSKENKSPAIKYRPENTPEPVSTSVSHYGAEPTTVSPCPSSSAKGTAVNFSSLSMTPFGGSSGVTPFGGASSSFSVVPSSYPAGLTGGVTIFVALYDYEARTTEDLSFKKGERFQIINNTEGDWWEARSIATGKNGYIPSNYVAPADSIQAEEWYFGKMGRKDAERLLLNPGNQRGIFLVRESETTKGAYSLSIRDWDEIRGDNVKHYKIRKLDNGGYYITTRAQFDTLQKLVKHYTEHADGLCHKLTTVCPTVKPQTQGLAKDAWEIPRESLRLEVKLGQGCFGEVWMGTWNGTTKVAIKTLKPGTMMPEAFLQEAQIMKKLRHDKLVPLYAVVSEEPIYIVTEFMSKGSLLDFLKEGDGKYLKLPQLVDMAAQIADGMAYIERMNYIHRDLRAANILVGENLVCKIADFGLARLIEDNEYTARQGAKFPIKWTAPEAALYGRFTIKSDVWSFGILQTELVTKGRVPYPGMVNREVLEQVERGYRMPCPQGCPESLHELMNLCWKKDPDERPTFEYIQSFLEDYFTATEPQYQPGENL
# [20] = biological target: Receptor tyrosine-protein kinase erbB-4 (Homo sapiens) (UniProt Q15303); test: Inhibition of human ERBB4 at <100 nM by ATP-Competition Binding Assay
# Chain of Receptor tyrosine-protein kinase erbB-4 (Homo sapiens) (Q15303 whole entry): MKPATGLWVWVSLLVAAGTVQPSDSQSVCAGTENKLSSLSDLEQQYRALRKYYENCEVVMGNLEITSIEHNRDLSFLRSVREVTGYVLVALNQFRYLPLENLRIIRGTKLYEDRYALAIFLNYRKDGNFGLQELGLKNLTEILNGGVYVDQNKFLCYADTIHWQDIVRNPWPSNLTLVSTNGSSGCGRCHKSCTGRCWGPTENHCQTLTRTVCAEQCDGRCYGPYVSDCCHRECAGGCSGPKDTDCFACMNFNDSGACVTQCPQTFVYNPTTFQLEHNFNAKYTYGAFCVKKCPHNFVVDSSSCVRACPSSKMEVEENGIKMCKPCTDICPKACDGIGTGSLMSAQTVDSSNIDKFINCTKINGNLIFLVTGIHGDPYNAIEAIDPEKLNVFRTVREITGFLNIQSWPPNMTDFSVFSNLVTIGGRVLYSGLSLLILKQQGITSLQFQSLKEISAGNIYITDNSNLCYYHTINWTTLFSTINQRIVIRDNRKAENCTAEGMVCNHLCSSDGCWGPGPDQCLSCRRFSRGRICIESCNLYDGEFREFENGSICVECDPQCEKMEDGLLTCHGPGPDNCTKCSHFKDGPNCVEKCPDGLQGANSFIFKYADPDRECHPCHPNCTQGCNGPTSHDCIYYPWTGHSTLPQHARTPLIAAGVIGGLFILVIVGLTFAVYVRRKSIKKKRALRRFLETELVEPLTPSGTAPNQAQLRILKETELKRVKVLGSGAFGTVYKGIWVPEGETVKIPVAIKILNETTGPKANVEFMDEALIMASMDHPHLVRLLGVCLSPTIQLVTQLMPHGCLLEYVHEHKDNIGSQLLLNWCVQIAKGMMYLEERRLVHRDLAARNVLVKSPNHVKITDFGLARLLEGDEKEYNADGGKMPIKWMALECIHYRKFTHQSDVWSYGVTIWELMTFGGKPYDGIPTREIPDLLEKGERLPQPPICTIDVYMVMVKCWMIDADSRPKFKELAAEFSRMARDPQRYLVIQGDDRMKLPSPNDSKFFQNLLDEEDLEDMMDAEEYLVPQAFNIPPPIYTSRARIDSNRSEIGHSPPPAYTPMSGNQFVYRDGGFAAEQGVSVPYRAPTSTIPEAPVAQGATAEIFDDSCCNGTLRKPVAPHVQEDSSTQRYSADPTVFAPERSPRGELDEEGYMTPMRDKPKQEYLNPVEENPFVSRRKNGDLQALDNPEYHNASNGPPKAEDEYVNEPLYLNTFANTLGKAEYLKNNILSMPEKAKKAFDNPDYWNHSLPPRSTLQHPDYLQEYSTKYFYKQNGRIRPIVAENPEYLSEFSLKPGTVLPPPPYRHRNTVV
# [21] = biological target: Tyrosine-protein kinase Tec (Homo sapiens) (UniProt P42680); test: Inhibition of human TEC at < 100 nM by ATP-Competition Binding Assay
# Chain of Tyrosine-protein kinase Tec (Homo sapiens) (P42680 whole entry): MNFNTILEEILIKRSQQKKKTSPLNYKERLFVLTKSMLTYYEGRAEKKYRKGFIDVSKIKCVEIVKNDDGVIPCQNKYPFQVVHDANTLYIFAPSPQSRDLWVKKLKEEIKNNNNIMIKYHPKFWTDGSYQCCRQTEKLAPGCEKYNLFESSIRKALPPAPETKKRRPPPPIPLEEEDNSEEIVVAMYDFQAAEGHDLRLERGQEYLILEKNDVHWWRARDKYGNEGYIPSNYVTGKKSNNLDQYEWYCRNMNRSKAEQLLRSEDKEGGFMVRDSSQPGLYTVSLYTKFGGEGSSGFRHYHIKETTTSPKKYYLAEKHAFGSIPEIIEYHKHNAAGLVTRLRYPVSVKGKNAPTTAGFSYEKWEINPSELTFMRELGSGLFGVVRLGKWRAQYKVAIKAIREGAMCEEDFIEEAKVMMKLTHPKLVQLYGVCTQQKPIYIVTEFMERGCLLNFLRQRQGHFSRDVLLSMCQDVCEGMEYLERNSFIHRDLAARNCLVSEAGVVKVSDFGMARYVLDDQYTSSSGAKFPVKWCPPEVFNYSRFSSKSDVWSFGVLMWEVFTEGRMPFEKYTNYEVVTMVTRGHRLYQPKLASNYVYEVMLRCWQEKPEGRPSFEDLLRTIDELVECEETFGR
# Splenocyte [22] = test: In vivo inhibition of BCR signaling in female […] mouse assessed as CD69 expression at 1.3 mg/kg, po administered and measured after stimulation with anti-IgM for 18 h by flow cytometry analysis; assay type: functional, organism-based
# Summary of the method: (§4)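 Female C57BL/6 mice (5 per group per dose) were gavaged orally at 0.1–30 mg/kg. At 3 h, splenocytes were stimulated with anti-mouse IgM 10 μg/mL for 18 h at 37°C, 5% CO2. After Fc block, cells were stained for CD19 and CD69 with 7-AAD viability dye; >5,000 gated CD19+ cells acquired by flow cytometry.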
# Splenocyte [23] = test: In vivo inhibition of BCR signaling in female […] mouse assessed as […] CD69 expression at 1 to 3 mg/kg, po administered and measured after stimulation with anti-IgM for 18 h by flow cytometry analysis; assay type: functional, organism-based; conditions: dose 1-3 mg/kg; summary of the method: as §4
# [24] = Antileukemic activity against human CLL mononuclear cells xenografted NSG mouse assessed as reduction in spleen cells at 0.3 to 0.16 mg/ml preadministered with compound via drinking water and measured after 3 weeks by flow cytometry analysis relative to control; assay type: functional, CLL mononuclear cell; parameters: scale not given: the % may be the effect or the level left; conditions: dose 0.3-0.16 mg/ml, at 0.16 to 0.3 mg/mL
# Summary of the method: (§5)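 Primary CLL patient mononuclear cells (1 × 10^8 per mouse) engrafted into NSG mice on day 0 after busulfan priming on day −1. Vehicle or drug was given in drinking water from day −1. Mice were killed 3 weeks after engraftment; spleens homogenized, filtered and RBC-lysed; whole blood collected. Six patients, 2–5 mice per patient; paired t-test per patient.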
# CLL mononuclear cell = test: Antileukemic activity against human CLL mononuclear cells xenografted NSG mouse assessed as reduction in splenic tumor burden at 0.3 mg/ml preadministered with compound via drinking water and measured after 3 weeks by flow cytometry analysis; assay type: functional, cell-based; summary of the method: as §5
structure (smiles),measurement,setting,value
CC#CC(=O)N1CCC[C@H]1c1nc(-c2ccc(C(=O)Nc3ccccn3)cc2)c2c(N)nccn12 [ACALABRUTINIB],Activity,[1],64%
same,Activity,[2],87%
same,Activity,[3],98%
same,Activity,[4],87%
same,Activity,[5],88%
same,Activity,[6],94%
same,Activity,[7],94%
same,Activity,[8],91%
same,Activity,[9],77%
same,Activity,[10],86%
same,Activity,[11],65%
same,Activity,[12],57%
same,Activity,[13],87%
same,Activity,[14],67%
same,Activity,[15],80%
same,Activity,[16],60%
same,Activity,[17],93%
same,Activity,[18],91%
same,Activity,[19],83%
same,inhibition,[20],Active
same,inhibition,[21],Active
same,Activity,Splenocyte [22],Active
same,Activity,Splenocyte [23],Active
same,Activity,[24],33%
same,Activity,CLL mononuclear cell,Active
